# Only some compounds are listed: those with a hit (about 3.5% of all), similar ones and a draw of the others.
# MrgX1 PAM = positive allosteric modulators of MrgX1, primary screen, HEK293 cells, Fluo-4 calcium flux. FDSS; stronger effect = higher value. 310,000 tested, 0.63% active. B-score at 10 µM. Mas-related G-protein coupled receptor member X1 (Homo sapiens), Q96LB2;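 active = plate-corrected calcium response at least 3 library SD above typical, normal starting fluorescence, not activating the receptor alone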;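 also: compound read alongside a low EC10 to EC30 dose of BAM8-22 agonist; peak minus trough fluorescence over baseline measured at the second addition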
# Target sequence (Q96LB2 whole entry, looked up): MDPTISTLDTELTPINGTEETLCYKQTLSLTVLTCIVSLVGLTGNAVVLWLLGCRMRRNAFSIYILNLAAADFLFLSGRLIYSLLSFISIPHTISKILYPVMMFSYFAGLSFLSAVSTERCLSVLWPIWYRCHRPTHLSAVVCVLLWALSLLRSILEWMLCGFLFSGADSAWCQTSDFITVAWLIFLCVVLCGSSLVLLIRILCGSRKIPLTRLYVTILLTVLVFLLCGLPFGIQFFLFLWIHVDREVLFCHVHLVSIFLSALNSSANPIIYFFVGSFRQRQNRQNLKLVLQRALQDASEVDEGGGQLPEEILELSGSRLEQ
# MrgX1 agonist = agonists of human MrgX1 receptor, primary screen, HEK293 cells, Fluo-4 calcium flux. B-score at 10 µM. AID 588627, 2011. Fluo-4 calcium fluorescence, agonist mode; stronger effect = higher value. Mas-related G-protein coupled receptor member X1 (Homo sapiens), Q96LB2. 310,000 tested, 0.44% active;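 active = calcium response B-score plate-corrected fluorescence ratio at least 3 library SD, with starting fluorescence B-score inside 5 SD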
#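 times = overnight plating, then 30 min 37 °C plus 30 min room-temperature dye loading | assay system = stable human MrgX1 HEK293 cell line | input = fifteen thousand cells per well | signal = kinetic calcium dye fluorescence, Fluo-4 NW | dosing = compound delivered in addition one of three | read-out = B-scored fluorescence response ratio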
# RGS4 block = RGS4 inhibitors, primary screen, cell-based, HEK293 M3R inducible RGS4, calcium flux; Fluo-4 calcium flux; stronger effect = higher value; triggered by carbachol at its EC20; 310,000 tested, 0.45% active; B-score at 10 µM; AID 463165, 2010;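 active = B-score, a plate-corrected calcium signal, over three deviations above library mean, with baseline fluorescence within five deviations of library mean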;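 also: RGS4 expression induced by doxycycline in cells with stable M3 receptor; B-score is computed from the integrated fluorescence ratio over baseline after carbachol; higher B-score means a larger calcium signal and so more RGS4 inhibition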
# Target sequence (P49798 whole entry, looked up): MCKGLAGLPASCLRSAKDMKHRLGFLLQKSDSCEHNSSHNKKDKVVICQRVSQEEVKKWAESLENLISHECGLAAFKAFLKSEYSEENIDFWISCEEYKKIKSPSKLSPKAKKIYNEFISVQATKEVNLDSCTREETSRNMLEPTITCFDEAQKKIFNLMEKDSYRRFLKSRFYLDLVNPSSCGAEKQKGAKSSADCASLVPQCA
# RGS4 pot = RGS4 potentiators or activators, primary screen, cell-based, HEK293 M3R inducible RGS4, calcium flux | carbachol calcium flux Fluo4; stronger effect = lower value | B-score at 10 µM | 310,000 tested, 0.92% active | AID 463111, 2010;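 active = B-score of the integrated calcium signal more than 4 SD below the library mean, with starting fluorescence not abnormally high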;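 also: negative B-score means reduced calcium response which marks RGS4 activation or potentiation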
#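 Also added: carbachol at ECmax as muscarinic agonist stimulus; Assay system: HEK293 cells with stable M3R and inducible RGS4; Timing: overnight RGS4 induction, 30 min dye load 37 °C, 20 min compound RT; Measured by: Fluo4-AM (2 µM) calcium-flux fluorescence, kinetic read.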
# MrgX1 antagonist = antagonists of human MrgX1 receptor, primary screen, HEK293 cells, Fluo-4 calcium flux; BAM8-22 antagonism; stronger effect = lower value; Mas-related G-protein coupled receptor member X1 (Homo sapiens), Q96LB2; 310,000 tested, 1.3% active; B-score at 10 µM;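 active = calcium-response B-score plate-corrected more than 3 library SD below zero, starting fluorescence within 5 deviations, no agonist response on first addition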;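 also: peak minus trough fluorescence over baseline after final BAM8-22 challenge near maximal dose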
# MrgX1 PAM conf = MrgX1 positive allosteric modulators, duplicate retest, confirmation, HEK293 cells, Fluo-4 calcium flux. Fluo-4 calcium fluorescence, FDSS. activation (ratio percentage), % at 10 µM. 1,200 tested, 13% active. shares compounds with MrgX1 PAM;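 active = ratio at least 3 SD above the weak peptide control, stable starting fluorescence, no direct agonism earlier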;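 also: compound followed by low BAM8-22 agonist challenge near EC20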
# HEK293 Ca flux = nonspecific calcium signal in parental HEK293, confirmation, counter-screen for MrgX1 antagonist project, parental HEK293 cells, Fluo-4 calcium flux | 4,000 tested, 2% active | fluorescence ratio F(max-min)/F0 at 10 µM | shares compounds with MrgX1 antagonist | Fluo-4 calcium fluorescence, FDSS | AID 624111, 2012;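 active = duplicate-averaged calcium fluorescence ratio at least three times the standard deviation of buffer wells, a nonspecific response in parental cells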
# HEK293 Ca counter = calcium response in parental HEK293 cells, primary screen, counter-screen for MrgX1 allosteric activator project, cell-based, Fluo-4 calcium flux, duplicate; fluorescence ratio F(max-min)/F0 at 10 µM; shares compounds with MrgX1 antagonist; 4,000 tested, 0.4% active; Fluo-4 fluorescence ratio; stronger effect = higher value;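 active = calcium fluorescence ratio, averaged over duplicates, at least 3 SD of the buffer-well ratio, meaning a nonspecific response in receptor-free cells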;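 also: untransfected parental HEK293 lacking MrgX1 used as counterscreen for MrgX1 allosteric activators; fluorescence change taken during the second addition on a kinetic imager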
# HEK293 Ca cntr2 = calcium response in parental HEK293 cells, primary screen, counter-screen for MrgX1 agonist project, cell-based, Fluo-4 calcium flux, duplicate, agonist mode; shares compounds with MrgX1 antagonist; Fluo-4 calcium fluorescence (FDSS); stronger effect = higher value; fluorescence ratio F(max-min)/F0 at 10 µM; 4,000 tested, 8.7% active; AID 624115, 2012;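 active = calcium fluorescence ratio at least three times the spread of buffer wells, meaning a non-specific response in parental cells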
# * hit, by the source's call; i = inactive; · = no result shown.
SMILES,MrgX1 PAM,MrgX1 agonist,RGS4 block,RGS4 pot,MrgX1 antagonist,MrgX1 PAM conf,HEK293 Ca flux,HEK293 Ca counter,HEK293 Ca cntr2
Cc1ccc(-c2cc(-c3n[nH]c(=S)n3C)c3ccccc3n2)cc1,11.1*,i,i,i,i,i,i,i,i
COc1cccc(NC(=O)COc2coc(CN3CCc4ccccc4C3)cc2=O)c1,i,i,i,i,i,·,·,·,·
Cc1ccc(-c2nn(-c3ccccc3)cc2CO)cc1,37.6*,i,i,i,i,6.8%*,i,i,i
O=C(O)C1CC=CCC1C(=O)Nc1ccc(N2CCN(Cc3ccccc3)CC2)cc1 (stereo unspecified),7.4*,i,i,i,i,i,i,i,i
Cc1nc2c(C#N)cnn2c2c1CCN(Cc1ccccc1)N2C,i,i,i,i,i,·,·,·,·
COc1ccc(N=C2SCC(=O)N2Cc2ccccc2)cc1,10.7*,i,i,i,i,i,i,i,i
Cc1cccc(NC(=O)C(=O)C2C(=O)Nc3ccccc32)c1 (stereo unspecified),i,i,i,i,i,·,·,·,·
O=C(NCc1ccccn1)c1ccc(COc2ccc(Cl)cc2)o1,7.31*,i,i,i,i,i,i,i,i
O=C(Nc1ccc2c(c1)OCO2)c1ccc(Br)c(S(=O)(=O)N2CCCC2)c1,13.8*,i,i,i,i,i,i,i,i
CCN(C(=O)c1ccnn1C)c1ccccc1,i,i,i,i,i,·,·,·,·
Cc1nc(-c2ccc(C(=O)Nc3cc(S(N)(=O)=O)ccc3C)cc2)cs1,i,i,i,i,i,·,·,·,·
CCCNC(=O)/C(=C/c1cn(S(=O)(=O)N(C)C)c2ccccc12)NC(=O)c1ccc(OC)cc1,35.8*,i,i,i,i,15.1%*,i,i,i
O=C(Nc1nccs1)C1C2/C=C\CCCCC21 (stereo unspecified),12*,i,i,i,i,i,i,i,i
Cc1ccc(CN2CCN(C3CCOCC3)CC2CCO)cc1 (stereo unspecified),8.87*,i,i,i,i,i,i,i,i
Brc1ccccc1OCCCOc1cccc2cccnc12,i,i,i,i,i,·,·,·,·
CCOC(=O)c1sc(Nc2ccccc2Cl)nc1C,13.1*,i,i,i,i,i,i,i,i
CCOC(=O)c1c(-c2cccs2)csc1NC(=O)C(C)(C)C,12.1*,i,i,i,i,i,i,i,i
CCN(CC)CCN(C(=O)c1ccc2c(c1)CCCC2)c1nc2ccc(C)cc2s1,i,i,i,i,i,·,·,·,·

# Compound activity (PubChem)
